Source: ChEMBL document CHEMBL3526056, “Characterization of in vitro glucuronidation clearance of a range of drugs in human kidney microsomes: comparison with liver and intestinal glucuronidation and impact of albumin” (Drug Metab Dispos, 2012)

Legend:
[1] = target: T1, UDP-glucuronosyltransferase 1A3 (Homo sapiens, UniProt P35503); experiment: Drug metabolism in human intestinal microsomes assessed as UGT1A3-mediated unbound intrinsic glucuronidation clearance at 1 uM after 30 to 60 mins by LC-MS/MS analysis in presence of 1% bovine serum albumin; type: ADME, Intestine
T1 sequence (P35503 whole entry): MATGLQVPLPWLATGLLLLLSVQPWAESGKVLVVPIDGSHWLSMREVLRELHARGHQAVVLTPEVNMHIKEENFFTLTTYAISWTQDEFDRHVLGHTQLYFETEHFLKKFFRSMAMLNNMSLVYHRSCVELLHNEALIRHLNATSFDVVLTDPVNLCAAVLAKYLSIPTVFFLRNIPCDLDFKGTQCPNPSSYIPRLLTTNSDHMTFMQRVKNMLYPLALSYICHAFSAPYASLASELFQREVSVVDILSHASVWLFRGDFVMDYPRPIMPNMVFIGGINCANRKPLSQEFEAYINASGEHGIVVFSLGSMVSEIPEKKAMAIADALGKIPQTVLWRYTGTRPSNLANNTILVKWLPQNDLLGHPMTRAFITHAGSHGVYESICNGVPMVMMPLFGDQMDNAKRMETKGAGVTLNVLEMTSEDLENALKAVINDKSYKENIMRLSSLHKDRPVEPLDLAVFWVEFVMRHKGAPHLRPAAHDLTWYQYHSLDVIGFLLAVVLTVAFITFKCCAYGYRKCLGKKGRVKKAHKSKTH

[2] = Ratio of unbound intrinsic glucuronidation clearance in human kidney microsomes in presence of 1% bovine serum albumin to unbound intrinsic glucuronidation clearance in human kidney microsomes in absence of bovine serum albumin; type: ADME, microsome
Procedure, shortened: (§1)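 Unbound intrinsic glucuronidation clearance measured by parent-drug depletion in intestinal or kidney microsomes, once with 1% BSA and once without, under otherwise matched conditions (1 μM drug, pH 7.1 phosphate, 5 mM cofactor, 37°C). Each value was corrected for fu,inc. The ratio is the mean clearance with BSA over the mean without.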

[3] = Unbound intrinsic glucuronidation clearance in human kidney microsomes at 1 uM after 30 to 60 mins by LC-MS/MS analysis in presence of UDP-glucuronosyltransferase and 1% bovine serum albumin; type: ADME, microsome
[4] = Unbound intrinsic glucuronidation clearance in human intestinal microsomes at 1 uM after 30 to 60 mins by LC-MS/MS analysis in presence of UDP-glucuronosyltransferase; type: ADME, Intestine, Microsome
Procedure, shortened: (§2)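 Alamethicin-activated pooled microsomes (HLM 150 donors; HKM 8; HIM 18). Drug at 1 μM final, preincubated 5 min at 37°C in 0.1 M phosphate pH 7.1 with 3.45 mM MgCl2, 1.15 mM EDTA, 115 μM saccharic acid lactone. Started with […] cofactor (5 mM final), 30–60 min. Cofactor-free controls. Parent depletion by LC-MS/MS, single-exponential k. Corrected by HLM-dialysis fu,inc. Duplicates; n=3 (HIM n=1).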

[5] = Ratio of unbound intrinsic glucuronidation clearance in human intestinal microsomes in presence of 1% bovine serum albumin to unbound intrinsic glucuronidation clearance in human intestinal microsomes in absence of bovine serum albumin; type: ADME, Intestine, Microsome; procedure, shortened: as §1
[6] = Unbound intrinsic glucuronidation clearance in human kidney microsomes at 1 uM after 30 to 60 mins by LC-MS/MS analysis in presence of UDP-glucuronosyltransferase; type: ADME, microsome; procedure, shortened: as §2
[7] = target: T1, UDP-glucuronosyltransferase 1A3; experiment: Ratio of UGT1A3-mediated unbound intrinsic glucuronidation clearance in human kidney microsomes to UGT1A3-mediated unbound intrinsic glucuronidation clearance in human intestinal microsomes at 1 uM; type: ADME
Procedure, shortened: (§3)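 Ratios of mean unbound CLint,UGT, each scaled per g tissue, between pooled liver, kidney and intestinal microsomes. Values come from 1 μM substrate-depletion assays in pH 7.1 phosphate at 37°C, run with or without BSA (1% for acids, 2% for bases/neutral drugs). Corrected for nonspecific binding. Kidney and liver n = 3; intestine n = 1; each in duplicate.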

[8] = Unbound intrinsic glucuronidation clearance in human intestinal microsomes at 1 uM after 30 to 60 mins by LC-MS/MS analysis in presence of UDP-glucuronosyltransferase and 1% bovine serum albumin; type: ADME, Intestine, Microsome
[9] = target: T1, UDP-glucuronosyltransferase 1A3; experiment: Ratio of UGT1A3-mediated unbound intrinsic glucuronidation clearance in human kidney microsomes to UGT1A3-mediated unbound intrinsic glucuronidation clearance in human liver microsomes at 1 uM in presence of 1% bovine serum albumin; type: ADME; procedure, shortened: as §3
[10] = target: T1, UDP-glucuronosyltransferase 1A3; experiment: Drug metabolism in human liver microsomes assessed as UGT1A3-mediated unbound intrinsic glucuronidation clearance at 1 uM after 30 to 60 mins by LC-MS/MS analysis; type: ADME
[11] = Clearance in iv dosed human; type: ADME, organism-based; conditions: in vivo
[12] = target: T1, UDP-glucuronosyltransferase 1A3; experiment: Drug metabolism in human kidney microsomes assessed as UGT1A3-mediated unbound intrinsic glucuronidation clearance at 1 uM after 30 to 60 mins by LC-MS/MS analysis in presence of 1% bovine serum albumin; type: ADME
Liver microsome [13] = experiment: Unbound intrinsic glucuronidation clearance in human liver microsomes at 1 uM after 30 to 60 mins by LC-MS/MS analysis in presence of UDP-glucuronosyltransferase; type: ADME; procedure, shortened: as §2
[14] = target: T1, UDP-glucuronosyltransferase 1A3; experiment: Ratio of UGT1A3-mediated unbound intrinsic glucuronidation clearance in human kidney microsomes to UGT1A3-mediated unbound intrinsic glucuronidation clearance in human intestinal microsomes at 1 uM in presence of 1% bovine serum albumin; type: ADME; procedure, shortened: as §3
[15] = Fraction unbound in human plasma
Liver microsome [16] = experiment: Ratio of unbound intrinsic glucuronidation clearance in human liver microsomes in presence of 1% bovine serum albumin to unbound intrinsic glucuronidation clearance in human liver microsomes in absence of bovine serum albumin; type: ADME
Procedure, shortened: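 Ratio of mean unbound CLint,UGT in pooled human liver microsomes with 1% BSA to that without BSA. Both come from 1 μM depletion assays at 37°C in pH 7.1 phosphate buffer, with parent drug measured by LC-MS/MS. BSA runs were quenched in double-volume ice-cold acetonitrile. Each condition was corrected by its own equilibrium-dialysis fu,inc. n = 3, duplicates.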

[17] = target: T1, UDP-glucuronosyltransferase 1A3; experiment: Ratio of UGT1A3-mediated unbound intrinsic glucuronidation clearance in human intestinal microsomes to UGT1A3-mediated unbound intrinsic glucuronidation clearance in human liver microsomes at 1 uM; type: ADME; procedure, shortened: as §3
[18] = target: T1, UDP-glucuronosyltransferase 1A3; experiment: Drug metabolism in human liver microsomes assessed as UGT1A3-mediated unbound intrinsic glucuronidation clearance at 1 uM after 30 to 60 mins by LC-MS/MS analysis in presence of 1% bovine serum albumin; type: ADME
Liver microsome [19] = experiment: Fraction metabolized glucuronidation in human liver microsomes in presence of UDP-glucuronosyltransferase; type: ADME
[20] = Glucuronidation clearance in human liver microsomes; type: ADME
[21] = target: T1, UDP-glucuronosyltransferase 1A3; experiment: Ratio of UGT1A3-mediated unbound intrinsic glucuronidation clearance in human intestinal microsomes to UGT1A3-mediated unbound intrinsic glucuronidation clearance in human liver microsomes at 1 uM in presence of 1% bovine serum albumin; type: ADME; procedure, shortened: as §3
[22] = Fraction unbound in human kidney microsomes at 1 uM after 30 to 60 mins by LC-MS/MS analysis; type: ADME
[23] = target: T1, UDP-glucuronosyltransferase 1A3; experiment: Drug metabolism in human kidney microsomes assessed as UGT1A3-mediated unbound intrinsic glucuronidation clearance at 1 uM after 30 to 60 mins by LC-MS/MS analysis; type: ADME
Procedure, shortened: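 Pooled human kidney microsomes (8 donors), alamethicin-activated. […] Started with cofactor (5 mM in incubation) and run 30–60 min. Parent depletion measured by LC-MS/MS; single-exponential k; corrected by equilibrium-dialysis fu,inc. Duplicates, three occasions.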

[24] = Fraction unbound in human liver microsomes at 1 uM after 30 to 60 mins by LC-MS/MS analysis; type: ADME
[25] = Fraction unbound in human intestinal microsomes at 1 uM after 30 to 60 mins by LC-MS/MS analysis; type: ADME, Intestine, Microsome
[26] = target: T1, UDP-glucuronosyltransferase 1A3; experiment: Ratio of UGT1A3-mediated unbound intrinsic glucuronidation clearance in human kidney microsomes to UGT1A3-mediated unbound intrinsic glucuronidation clearance in human liver microsomes at 1 uM; type: ADME; procedure, shortened: as §3
[27] = target: T1, UDP-glucuronosyltransferase 1A3; experiment: Drug metabolism in human intestinal microsomes assessed as UGT1A3-mediated unbound intrinsic glucuronidation clearance at 1 uM after 30 to 60 mins by LC-MS/MS analysis; type: ADME, Intestine
Liver microsome [28] = experiment: Fraction metabolized glucuronidation in human liver microsomes in presence of UDP-glucuronosyltransferase and bovine serum albumin; type: ADME
Liver microsome [29] = experiment: Fraction unbound in human liver microsomes at 1 uM after 30 to 60 mins by LC-MS/MS analysis in presence of 1% bovine serum albumin; type: ADME; conditions: microsomes, 1 µM
[30] = Glucuronidation clearance in human liver microsomes in presence of bovine serum albumin; type: ADME
Liver microsome [31] = experiment: Unbound intrinsic glucuronidation clearance in human liver microsomes at 1 uM after 30 to 60 mins by LC-MS/MS analysis in presence of UDP-glucuronosyltransferase and 1% bovine serum albumin; type: ADME

CL free [1]: 1.88 mL/min/g
Ratio [2]: 1.6
CL free [3]: 34.3 µL/min/mg
CL free [4]: 21.3 µL/min/mg
Ratio [5]: 1.6
CL free [6]: 9.72 µL/min/mg
Ratio [7]: 0.284
CL free [8]: 91.4 µL/min/mg
Ratio [9]: 0.028
CL free [10]: 3.08 mL/min/g
clearance [11]: 12.3 mL/min/kg
CL free [12]: 0.439 mL/min/g
CL free (Liver microsome [13]): 76.9 µL/min/mg
Ratio [14]: 0.233
fraction unbound [15]: 0.005
Ratio (Liver microsome [16]): 1.6
Ratio [17]: 0.142
CL free [18]: 15.8 mL/min/g
Drug metabolism (Liver microsome [19]): 1
CLhep predicted [20]: 9.93 mL/min/kg
Ratio [21]: 0.119
fraction unbound at 1 µM [22]: 0.48
CL free [23]: 0.124 mL/min/g
fraction unbound at 1 µM [24]: 0.65
fraction unbound at 1 µM [25]: 0.48
Ratio [26]: 0.04
CL free [27]: 0.438 mL/min/g
Drug metabolism (Liver microsome [28]): 1
Fu (Liver microsome [29]): 0.07
CLhep predicted [30]: 9.93 mL/min/kg
CL free (Liver microsome [31]): 395 µL/min/mg
Compound: CCCc1nc2c(C)cc(-c3nc4ccccc4n3C)cc2n1Cc1ccc(-c2ccccc2C(=O)O)cc1
